This is an account of results in ChEMBL document CHEMBL1131592, “DNA-Directed alkylating agents. 7. Synthesis, DNA interaction, and antitumor activity of bis(hydroxymethyl)- and bis(carbamate)-substituted pyrrolizines and imidazoles” (J Med Chem, 1998).

pIC50: −log10 of the molar value.

In assay [1] the test system is P388. The experiment in a line: Compound was evaluated for reduction in P388 (type I DNA) cell numbers to 50% of control values after a 72 hour exposure. In kind it is functional, cell-based. The conditions noted are these: Mus musculus, P388, 72 h. In outline:
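P388 murine leukemia cells, log-phase cultures; drug present throughout 72 h growth period. IC50 = nominal drug concentration reducing cell density to 50% of control; eight control wells per plate. Averages of at least two (table footnote: three) independent determinations.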

The test system of assay [2] is Nucleic Acid. As to the kind of experiment: Rate constants (1/s x 10e4) for loss of compound when incubated with calf thymus DNA in SHE buffer (pH 7.0) at 37 degree Centigrade, as determined by HPLC. In kind it is nucleic-acid assay. To be noted: Bos taurus. The essentials:
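Aliquots extracted into 1-butanol with NaOAc; unreacted drug quantified by C-18 reverse-phase HPLC, 254 nm. kobs (hydrolysis plus alkylation) from ln(peak area) vs time fit.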

The term pIC50 denotes the IC50 on a negative log10 scale, so that one unit is a factor of ten. In assay [1], `OCc1c(CO)c2n(c1CCCc1ccc(Nc3c4ccccc4nc4ccccc34)cc1)CCC2` gave a negative-log IC50 (pIC50) of 5.89. For the same compound, in assay [2], the k obs was 0.000187 s⁻¹. Take `CNC(=O)OCc1ncn(CCCc2ccc(NC(=O)c3ccc(Nc4ccnc5ccccc45)cc3)cc2)c1COC(=O)NC`: the negative-log IC50 (pIC50) in assay [1] was < 4.70. With `CSc1nc(CO)c(CO)n1CCCc1ccc(NC(=O)c2ccc(Nc3ccnc4ccccc34)cc2)cc1`, the pIC50 in assay [1] is < 4.70. `CNC(=O)OCc1nc(SC)n(C)c1COC(=O)NC`: the negative logarithm of the IC50 (pIC50) in assay [1] is < 4.70. In addition, the k obs in assay [2] was found to be 0.000134 s⁻¹. Turning to `O=C(Nc1ccc(CCCn2cnc(CO)c2CO)cc1)c1ccc(Nc2ccnc3ccccc23)cc1`, in assay [1], the negative logarithm of the IC50 (pIC50) was < 4.70. Still for that read-out and setting: the same measure for `OCc1ncn(CCCc2ccc(Nc3c4ccccc4nc4ccccc34)cc2)c1CO`: 4.92. Take `O=C(Nc1ccc(CCCc2c(CO)c(CO)c3n2CCC3)cc1)c1ccc(Nc2ccnc3ccccc23)cc1`: the pIC50 in assay [1] was 6.96. Besides, the k obs in assay [2] came out at 0.000186 s⁻¹. Regarding `CNC(=O)OCc1ncn(CCCc2ccc(Nc3c4ccccc4nc4ccccc34)cc2)c1COC(=O)NC`, the pIC50 in assay [1] was 4.80. Same read-out and setting: the value for `CSc1nc(CO)c(CO)n1CCCc1ccc(Nc2c3ccccc3nc3ccccc23)cc1` was 5.89. On to `CNC(=O)OCc1nc(SC)n(CCCc2ccc(NC(=O)c3ccc(Nc4ccnc5ccccc45)cc3)cc2)c1COC(=O)NC`, for which the pIC50 in assay [1] was 4.96. Further, the k obs in assay [2] is 8.8e-05 s⁻¹. On to `O=C(Nc1ccc(CCc2c(CO)c(CO)c3n2CCC3)cc1)c1ccc(Nc2ccnc3ccccc23)cc1`, for which, in assay [1], the pIC50 was 7.52. Moreover, the k obs in assay [2] worked out at 0.000158 s⁻¹. As for `CNC(=O)OCc1nc(SC)n(CCCc2ccc(Nc3c4ccccc4nc4ccccc34)cc2)c1COC(=O)NC`, in assay [1], the negative logarithm of the IC50 (pIC50) is 6.10. The k obs in assay [2] came to 0.000161 s⁻¹.
